ChEMBL document CHEMBL1157963, “Characterization of pentasaccharide glycosides from the roots of Ipomoea arborescens” (2006)
Values after ≈ are worked out from the molar mass of the structure shown.

What was measured:
Type in all cases: functional
Details in all cases: read-out: ED50 (the source's name)
HCT-15 = test: Cytotoxicity against human HCT15 cells
Summary of the method: (§1)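 Cultured human carcinoma lines were used: colon HCT-15, cervical UISO-SQC-1 and ovarian OVCAR-5. Cells were exposed to a series of concentrations of the purified glycosides, and the cell inhibitory concentration was determined. Maintenance and assay details follow an earlier procedure that is not given here.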

[1] = Cytotoxicity against human UISO-SQC1 cells; summary of the method: as §1
OVCAR-5 = test: Cytotoxicity against human OVCAR5 cells; summary of the method: as §1

SMILES | EC50 (HCT-15) [µg/mL] | EC50 [1] [µg/mL] | EC50 (OVCAR-5) [µg/mL]
C/C=C/C(=O)O[C@@H]1[C@@H](OC(=O)C(C)C(C)O)[C@@H](O[C@H]2O[C@H](CO)[C@@H](O)[C@H](O)[C@H]2O)[C@H](O[C@@H]2[C@@H](O)[C@@H](OC(=O)CCCCCCCCCCC)[C@H](O[C@@H]3[C@@H](O)[C@H]4OC(=O)CCCCCCCCCC(CCCCC)O[C@@H]5O[C@H](C)[C@@H](O)[C@H](O)[C@H]5O[C@H]4O[C@H]3C)O[C@H]2C)O[C@H]1C (some centres undefined) [MURUCIN 7] | > 5 | > 5 | 4.5 (≈ 3.33 µM)
CCCCCCCCCCCC(=O)O[C@H]1[C@H](O[C@@H]2[C@@H](O)[C@H]3OC(=O)CCCCCCCCCC(CCCCC)O[C@@H]4O[C@H](CO)[C@@H](O)[C@H](O)[C@H]4O[C@H]3O[C@H]2C)O[C@@H](C)[C@H](O[C@@H]2O[C@@H](C)[C@H](OC(=O)CC)[C@@H](OC(=O)C(C)C(C)O)[C@H]2O[C@H]2O[C@H](CO)[C@@H](O)[C@H](O)[C@H]2O)[C@H]1O (some centres undefined) [ARBORESIN 3] | > 5 | > 5 | > 5
CCCCCCCCCCCC(=O)O[C@H]1[C@H](O[C@@H]2[C@@H](O)[C@H]3OC(=O)CCCCCCCCCC(CCCCC)O[C@@H]4O[C@H](CO)[C@@H](O)[C@H](O)[C@H]4O[C@H]3O[C@H]2C)O[C@@H](C)[C@H](O[C@@H]2O[C@@H](C)[C@H](OC(C)=O)[C@@H](OC(=O)C(C)C(C)O)[C@H]2O[C@H]2O[C@H](CO)[C@@H](O)[C@H](O)[C@H]2O)[C@H]1O (some centres undefined) [ARBORESIN 2] | > 5 | > 5 | 4.2 (≈ 3.13 µM)
CCCCCCCCCCCC(=O)O[C@H]1[C@H](O[C@@H]2[C@@H](O)[C@H]3OC(=O)CCCCCCCCCC(CCCCC)O[C@@H]4O[C@H](C)[C@@H](O)[C@H](O)[C@H]4O[C@H]3O[C@H]2C)O[C@@H](C)[C@H](O[C@@H]2O[C@@H](C)[C@H](O)[C@@H](O)[C@H]2O[C@H]2O[C@H](CO)[C@@H](O)[C@H](O)[C@H]2O)[C@H]1O (some centres undefined) [MURUCIN 9] | > 5 | > 5 | 4 (≈ 3.38 µM)
CCCCCCCCCCCC(=O)O[C@H]1[C@H](O[C@@H]2[C@@H](O)[C@H]3OC(=O)CCCCCCCCCC(CCCCC)O[C@@H]4O[C@H](CO)[C@@H](O)[C@H](O)[C@H]4O[C@H]3O[C@H]2C)O[C@@H](C)[C@H](O[C@@H]2O[C@@H](C)[C@H](OC(=O)CCC)[C@@H](OC(=O)C(C)C(C)O)[C@H]2O[C@H]2O[C@H](CO)[C@@H](O)[C@H](O)[C@H]2O)[C@H]1O (some centres undefined) [ARBORESIN 4] | > 5 | > 5 | > 5
C/C=C(\C)C(=O)O[C@@H]1[C@@H](OC(=O)C(C)C(C)O)[C@@H](O[C@H]2O[C@H](CO)[C@@H](O)[C@H](O)[C@H]2O)[C@H](O[C@@H]2[C@@H](O)[C@@H](OC(=O)CCCCCCCCCCC)[C@H](O[C@@H]3[C@@H](O)[C@H]4OC(=O)CCCCCCCCCC(CCCCC)O[C@@H]5O[C@H](C)[C@@H](O)[C@H](O)[C@H]5O[C@H]4O[C@H]3C)O[C@H]2C)O[C@H]1C (some centres undefined) [MURUCIN 8] | > 5 | > 5 | > 5
CCCCCCCCCCCC(=O)O[C@H]1[C@H](O[C@@H]2[C@@H](O)[C@H]3OC(=O)CCCCCCCCCC(CCCCC)O[C@@H]4O[C@H](CO)[C@@H](O)[C@H](O)[C@H]4O[C@H]3O[C@H]2C)O[C@@H](C)[C@H](O[C@@H]2O[C@@H](C)[C@H](OC(=O)C(C)CC)[C@@H](OC(=O)C(C)C(C)O)[C@H]2O[C@H]2O[C@H](CO)[C@@H](O)[C@H](O)[C@H]2O)[C@H]1O (some centres undefined) [ARBORESIN 5] | > 5 | > 5 | > 5
CCCCCCCCCCCC(=O)O[C@H]1[C@H](O[C@@H]2[C@@H](O)[C@H]3OC(=O)CCCCCCCCCC(CCCCC)O[C@@H]4O[C@H](CO)[C@@H](O)[C@H](O)[C@H]4O[C@H]3O[C@H]2C)O[C@@H](C)[C@H](O[C@@H]2O[C@@H](C)[C@H](O)[C@@H](OC(=O)C(C)C(C)O)[C@H]2O[C@H]2O[C@H](CO)[C@@H](O)[C@H](O)[C@H]2O)[C@H]1O (some centres undefined) [ARBORESIN 1] | > 5 | > 5 | 5 (≈ 3.85 µM)
